pIC50: −log10 of the molar value.

In this test the target is T1, E-selectin (Homo sapiens, UniProt P16581).
T1 sequence (P16581 whole entry): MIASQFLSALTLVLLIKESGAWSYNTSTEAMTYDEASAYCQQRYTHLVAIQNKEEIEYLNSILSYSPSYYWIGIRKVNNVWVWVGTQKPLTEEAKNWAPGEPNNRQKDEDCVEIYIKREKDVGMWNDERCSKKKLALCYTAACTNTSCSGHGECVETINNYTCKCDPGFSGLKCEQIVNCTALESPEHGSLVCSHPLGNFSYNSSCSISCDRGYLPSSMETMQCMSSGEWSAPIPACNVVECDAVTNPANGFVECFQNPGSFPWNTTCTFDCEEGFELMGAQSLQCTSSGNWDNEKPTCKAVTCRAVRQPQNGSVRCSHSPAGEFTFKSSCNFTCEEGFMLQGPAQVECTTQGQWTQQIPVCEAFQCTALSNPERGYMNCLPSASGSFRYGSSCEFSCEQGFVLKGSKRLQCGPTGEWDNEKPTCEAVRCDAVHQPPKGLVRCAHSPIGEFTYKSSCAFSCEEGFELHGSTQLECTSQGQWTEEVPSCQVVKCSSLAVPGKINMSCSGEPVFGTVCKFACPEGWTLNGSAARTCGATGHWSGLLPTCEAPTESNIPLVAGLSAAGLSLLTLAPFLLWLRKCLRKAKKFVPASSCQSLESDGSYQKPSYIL
In words: Inhibition of MM6 cell adhesion to recombinant E-selectin by flow chamber assay. The procedure, abridged:
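Wells coated overnight at 4 °C with recombinant soluble E-selectin (5 µg/mL in PBS with Ca2+/Mg2+). Background wells had no selectin. Compound in RPMI with 1% FCS and DMSO applied for 60 min, then washed. MM6 cells (1 × 10^6/mL, RPMI + 1% FCS) perfused at 1 dyn/cm2 shear for 4 min. Cells adhering ≥30 s were counted in four random fields in the first minute by phase-contrast video microscopy. Experiments run two or three times; IC50 by curve fitting.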

As a reminder, the pIC50 is the IC50 on a negative log10 scale, so that one unit is a factor of ten. As for `CCCCCCCCCCOc1cc(OCCCCCCCCCC)cc(OCCCCCCON=C(c2ccc(C(=O)O)cc2)c2ccc(C(=O)O)cc2)c1`, the pIC50 was 4.70.
On to `CCCCCCCCCCOc1cc(OCCCCCCCCCC)cc(OCCCCCCN(c2ccc(C(=O)O)cc2)c2ccc(C(=O)O)cc2)c1`, for which the pIC50 was 4.55.

The values are drawn from BindingDB's records for doi:10.1021/jm060468y (Johannes Gutenberg University, 2006).
